# Measurements from ChEMBL document CHEMBL1944582, “Pyrazolopyridine Inhibitors of B-Raf(V600E). Part 1: The Development of Selective, Orally Bioavailable, and Efficacious Inhibitors” (ACS Med Chem Lett, 2011).
# pEC50, pIC50: −log10 of the molar value.
# Test system: not listed separately
# Experiment: Oral bioavailability in CD-1 mouse at 100 mg/kg as a solution in 40%PEG400/10%ethanol/50% water
# Type: ADME, organism-based
# Conditions: in vivo; call rule not given here
row,Structure (SMILES),bioavailability
1,CCCS(=O)(=O)Nc1ccc(F)c(C(=O)Nc2cnc3[nH]nc(OC)c3c2)c1F,51%
2,CCCS(=O)(=O)Nc1ccc(Cl)c(C(=O)Nc2cnc3[nH]nc(OC)c3c2)c1F,1.2%

# Test system: not listed separately
# Experiment: AUC in CD-1 mouse at 100 mg/kg, po
# Type: ADME, organism-based
# Parameters: dose 100 mg/kg, route oral
# Conditions: plasma
# In short: (§1)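 Single oral dose given to mice as a solution in 40% PEG400/10% ethanol/50% water, at 30 mg/kg or 100 mg/kg. Exposure is reported as AUC in μg h/mL.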
row,Structure (SMILES),AUC
1,CCCS(=O)(=O)Nc1ccc(F)c(C(=O)Nc2cnc3[nH]nc(OC)c3c2)c1F,664 µg·h/mL
2,CCCS(=O)(=O)Nc1ccc(Cl)c(C(=O)Nc2cnc3[nH]nc(OC)c3c2)c1F,50.7 µg·h/mL

# Test system: not listed separately
# Experiment: Plasma protein binding in CD-1 mouse
# Type: ADME, cell-free
# Conditions: read-out: PPB (converted)
row,Structure (SMILES),fraction unbound
1,CCCS(=O)(=O)Nc1ccc(F)c(C(=O)Nc2cnc3[nH]nc(OC)c3c2)c1F,0.026
2,CCCS(=O)(=O)Nc1ccc(F)c(C(=O)Nc2cnc3[nH]nc(C)c3c2)c1F,0.101
3,CCCS(=O)(=O)Nc1ccc(Cl)c(C(=O)Nc2cnc3[nH]nc(OC)c3c2)c1F,0.009

# Test system: COLO 205
# Experiment: Antitumor activity against human COLO205 cells xenografted in po dosed mouse assessed as tumor growth inhibition administered QD for 17 days
# Type: functional
# Conditions: COLO 205, po, 408 h
# In short: (§2)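 Mice with established Colo205 xenografts received the spray-dried dispersion orally at ascending doses once daily for 17 or 20 days. Tumor growth inhibition is expressed as percent of vehicle control, and ED50 and ED90 are given in mg/kg.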
Structure (SMILES),ED50,ED90
CCCS(=O)(=O)Nc1ccc(Cl)c(C(=O)Nc2cnc3[nH]nc(OC)c3c2)c1F,11 mg/kg,50 mg/kg

# Test system: not listed separately
# Experiment: Oral bioavailability in CD-1 mouse at 2.5 to 80 mg/kg as formulation of 25% SDD
# Type: ADME, organism-based
# Conditions: in vivo
# In short: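 Oral bridging PK in mice used a 25% amorphous spray-dried dispersion on HPMCAS polymer at 2.5, 10, 40 and 80 mg/kg. Bioavailability (F) was derived per dose. The earlier solution vehicle was 40% PEG400/10% ethanol/50% water, with select intravenous dosing.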
row,Structure (SMILES),bioavailability
1,CCCS(=O)(=O)Nc1ccc(F)c(C(=O)Nc2cnc3[nH]nc(OC)c3c2)c1F,19%

# Test system: not listed separately
# Experiment: Clearance in CD-1 mouse
# Type: ADME, organism-based
# Conditions: in vivo
# In short: (§3)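 Some compounds were also given intravenously to mice. Clearance is reported in mL/min/kg and volume of distribution in L/kg.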
row,Structure (SMILES),clearance
1,CCCS(=O)(=O)Nc1ccc(Cl)c(C(=O)Nc2cnc3[nH]nc(OC)c3c2)c1F,0.06 L/h/kg

# Test system: COLO 205
# Experiment: Antitumor activity against human COLO205 cells xenografted in po dosed mouse assessed as tumor growth inhibition administered QD for 20 days
# Type: functional
# Conditions: COLO 205, po, 480 h
# In short: as §2
Structure (SMILES),ED50,ED90
CCCS(=O)(=O)Nc1ccc(F)c(C(=O)Nc2cnc3[nH]nc(OC)c3c2)c1F,20 mg/kg,80 mg/kg

# Test system: not listed separately
# Experiment: Inhibition of CYP450 at 25 uM
# Type: ADME
# Conditions: not given
row,Structure (SMILES),inhibition (INH)
1,CCCS(=O)(=O)Nc1ccc(F)c(C(=O)Nc2cnc3[nH]nc(OC)c3c2)c1F,Not Active
2,CCCS(=O)(=O)Nc1ccc(Cl)c(C(=O)Nc2cnc3[nH]nc(OC)c3c2)c1F,Not Active

# Test system: not listed separately
# Experiment: Oral bioavailability in CD-1 mouse at 10 mg/kg as formulation of 25% SDD
# Type: ADME, organism-based
# Conditions: in vivo
# In short: (§4)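 Oral dosing in mice used a 25% amorphous spray-dried dispersion on HPMCAS polymer, given at 10, 30, 60 and 100 mg/kg. Oral bioavailability (F) was determined at each dose.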
row,Structure (SMILES),bioavailability
1,CCCS(=O)(=O)Nc1ccc(Cl)c(C(=O)Nc2cnc3[nH]nc(OC)c3c2)c1F,53%

# Test system: not listed separately
# Experiment: AUC in CD-1 mouse at 30 mg/kg, po
# Type: ADME, organism-based
# Parameters: dose 30 mg/kg, route oral
# Conditions: plasma
# In short: as §1
row,Structure (SMILES),AUC
1,CCCS(=O)(=O)Nc1ccc(F)c(C(=O)Nc2cnc3[nH]nc(OC)c3c2)c1F,190 µg·h/mL
2,CCCS(=O)(=O)Nc1ccc(F)c(C(=O)Nc2cnc3[nH]nc(C)c3c2)c1F,18.3 µg·h/mL
3,CCCS(=O)(=O)Nc1ccc(Cl)c(C(=O)Nc2cnc3[nH]nc(OC)c3c2)c1F,1080 µg·h/mL

# Test system: not listed separately
# Experiment: Volume of distribution in CD-1 mouse
# Type: ADME, organism-based
# Conditions: in vivo
# In short: as §3
row,Structure (SMILES),Vd
1,CCCS(=O)(=O)Nc1ccc(Cl)c(C(=O)Nc2cnc3[nH]nc(OC)c3c2)c1F,0.11 L/kg

# Test system: not listed separately
# Experiment: Oral bioavailability in CD-1 mouse at 100 mg/kg as formulation of 25% SDD
# Type: ADME, organism-based
# Conditions: in vivo
# In short: as §4
row,Structure (SMILES),bioavailability
1,CCCS(=O)(=O)Nc1ccc(Cl)c(C(=O)Nc2cnc3[nH]nc(OC)c3c2)c1F,13%

# Test system: COLO 205
# Experiment: Cytotoxicity against human COLO205 cells after 4 days by CellTiter-Glo assay
# Type: functional, cell-based
# Conditions: COLO 205, 96 h
row,Structure (SMILES),pEC50
1,CCCS(=O)(=O)Nc1ccc(F)c(C(=O)Nc2cnc3[nH]nc(OC)c3c2)c1F,7.10
2,CCCS(=O)(=O)Nc1ccc(Cl)c(C(=O)Nc2cnc3[nH]nc(OC)c3c2)c1F,7.15

# Biological target: Voltage-gated inwardly rectifying potassium channel KCNH2 (Homo sapiens, UniProt Q12809)
# Sequence (Q12809 whole entry): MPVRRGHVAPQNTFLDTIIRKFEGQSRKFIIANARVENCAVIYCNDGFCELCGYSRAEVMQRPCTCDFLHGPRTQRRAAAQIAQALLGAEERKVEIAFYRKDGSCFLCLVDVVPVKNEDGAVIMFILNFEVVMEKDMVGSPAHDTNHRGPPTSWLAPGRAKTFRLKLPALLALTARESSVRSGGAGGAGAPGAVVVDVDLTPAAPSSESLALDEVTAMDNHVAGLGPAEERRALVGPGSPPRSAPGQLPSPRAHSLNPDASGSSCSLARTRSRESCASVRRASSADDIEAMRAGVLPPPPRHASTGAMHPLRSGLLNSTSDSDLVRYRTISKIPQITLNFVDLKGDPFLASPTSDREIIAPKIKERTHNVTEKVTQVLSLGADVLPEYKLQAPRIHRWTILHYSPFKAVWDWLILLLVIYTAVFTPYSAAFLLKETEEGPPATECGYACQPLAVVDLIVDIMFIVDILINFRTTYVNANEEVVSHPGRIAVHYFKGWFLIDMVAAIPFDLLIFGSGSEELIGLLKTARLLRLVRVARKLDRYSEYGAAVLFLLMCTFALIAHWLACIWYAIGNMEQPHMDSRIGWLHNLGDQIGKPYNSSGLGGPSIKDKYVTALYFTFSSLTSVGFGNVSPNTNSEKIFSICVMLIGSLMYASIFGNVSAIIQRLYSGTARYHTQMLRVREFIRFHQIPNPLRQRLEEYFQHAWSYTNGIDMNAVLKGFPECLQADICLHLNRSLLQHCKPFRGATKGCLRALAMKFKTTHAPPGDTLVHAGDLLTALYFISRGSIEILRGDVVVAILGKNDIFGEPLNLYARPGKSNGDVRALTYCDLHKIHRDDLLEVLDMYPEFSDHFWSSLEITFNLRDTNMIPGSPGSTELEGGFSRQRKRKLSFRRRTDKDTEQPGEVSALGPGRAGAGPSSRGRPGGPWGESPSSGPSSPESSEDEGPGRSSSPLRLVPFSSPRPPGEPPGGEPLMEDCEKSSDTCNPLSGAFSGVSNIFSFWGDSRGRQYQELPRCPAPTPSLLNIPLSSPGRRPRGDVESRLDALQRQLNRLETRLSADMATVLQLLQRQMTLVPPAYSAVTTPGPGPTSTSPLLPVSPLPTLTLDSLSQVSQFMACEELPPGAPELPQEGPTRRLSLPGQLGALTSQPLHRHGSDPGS
# Experiment: Inhibition of human Erg at 100 uM
# Conditions: not given
row,Structure (SMILES),inhibition (INH)
1,CCCS(=O)(=O)Nc1ccc(F)c(C(=O)Nc2cnc3[nH]nc(OC)c3c2)c1F,Not Active
2,CCCS(=O)(=O)Nc1ccc(Cl)c(C(=O)Nc2cnc3[nH]nc(OC)c3c2)c1F,Not Active

# Test system: not listed separately
# Experiment: Oral bioavailability in CD-1 mouse at 60 mg/kg as formulation of 25% SDD
# Type: ADME, organism-based
# Conditions: in vivo
# In short: as §4
row,Structure (SMILES),bioavailability
1,CCCS(=O)(=O)Nc1ccc(Cl)c(C(=O)Nc2cnc3[nH]nc(OC)c3c2)c1F,19%

# Test system: not listed separately
# Experiment: Aqueous solubility of the compound in phosphate buffer at pH 6.5 after 24 hrs by HPLC analysis
# Type: physicochemical
# Conditions: not given
row,Structure (SMILES),solubility at 24 h
1,CCCS(=O)(=O)Nc1ccc(F)c(C(=O)Nc2cnc3[nH]nc(OC)c3c2)c1F,4 µg/mL
2,CCCS(=O)(=O)Nc1ccc(F)c(C(=O)Nc2cnc3[nH]nc(C)c3c2)c1F,380 µg/mL
3,CCCS(=O)(=O)Nc1ccc(Cl)c(C(=O)Nc2cnc3[nH]nc(OC)c3c2)c1F,< 1 µg/mL

# Test system: not listed separately
# Experiment: Oral bioavailability in CD-1 mouse at 30 mg/kg as a solution in 40% PEG400/10%ethanol/50% water
# Type: ADME, organism-based
# Conditions: in vivo
row,Structure (SMILES),bioavailability
1,CCCS(=O)(=O)Nc1ccc(F)c(C(=O)Nc2cnc3[nH]nc(OC)c3c2)c1F,48%
2,CCCS(=O)(=O)Nc1ccc(Cl)c(C(=O)Nc2cnc3[nH]nc(OC)c3c2)c1F,53%

# Test system: not listed separately
# Experiment: Oral bioavailability in CD-1 mouse at 30 mg/kg as formulation of 25% SDD
# Type: ADME, organism-based
# Conditions: in vivo
# In short: as §4
row,Structure (SMILES),bioavailability
1,CCCS(=O)(=O)Nc1ccc(Cl)c(C(=O)Nc2cnc3[nH]nc(OC)c3c2)c1F,28%

# Test system: Mus musculus
# Experiment: Toxicity in human COLO205 cells xenografted mouse assessed as change in body weight at 100 mg/kg, po administered QD for 17 days
# Conditions: in vivo, 408 h
row,Structure (SMILES),Activity
1,CCCS(=O)(=O)Nc1ccc(F)c(C(=O)Nc2cnc3[nH]nc(OC)c3c2)c1F,Non-toxic
2,CCCS(=O)(=O)Nc1ccc(Cl)c(C(=O)Nc2cnc3[nH]nc(OC)c3c2)c1F,Non-toxic

# Biological target: T1, Serine/threonine-protein kinase B-raf (Homo sapiens, UniProt P15056, V600E)
# T1 sequence (P15056 2-766 V600E limits assumed): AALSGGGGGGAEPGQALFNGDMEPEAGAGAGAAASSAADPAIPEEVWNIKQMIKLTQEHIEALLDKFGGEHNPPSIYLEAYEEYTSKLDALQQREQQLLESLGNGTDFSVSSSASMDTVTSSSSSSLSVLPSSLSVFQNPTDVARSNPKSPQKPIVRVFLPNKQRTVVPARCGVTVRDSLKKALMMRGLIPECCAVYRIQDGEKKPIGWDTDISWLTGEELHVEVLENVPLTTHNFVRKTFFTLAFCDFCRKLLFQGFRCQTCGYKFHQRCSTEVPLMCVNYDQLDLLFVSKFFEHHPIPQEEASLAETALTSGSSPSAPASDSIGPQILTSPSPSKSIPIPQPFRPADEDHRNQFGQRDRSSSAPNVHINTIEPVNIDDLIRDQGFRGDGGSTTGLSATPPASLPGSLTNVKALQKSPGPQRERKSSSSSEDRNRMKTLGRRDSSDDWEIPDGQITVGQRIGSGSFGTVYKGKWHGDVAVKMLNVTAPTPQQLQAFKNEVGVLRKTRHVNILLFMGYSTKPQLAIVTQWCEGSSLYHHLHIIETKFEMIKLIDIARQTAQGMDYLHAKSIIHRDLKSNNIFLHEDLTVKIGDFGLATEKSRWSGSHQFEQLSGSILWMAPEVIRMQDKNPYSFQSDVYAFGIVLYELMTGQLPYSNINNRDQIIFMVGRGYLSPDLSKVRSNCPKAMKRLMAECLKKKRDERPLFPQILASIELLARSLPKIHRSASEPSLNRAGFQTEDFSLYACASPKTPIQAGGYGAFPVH
# Experiment: Inhibition of B-Raf V600E mutant-mediated Erk phosphorylation in human A375 cells after 1 hr by fluorescence analysis
# Type: cell-based, A-375
# Conditions: not given
# In short: (§5)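 Cells were not stimulated, and inhibition was read against their basal ERK phosphorylation. This was the mechanistic cellular assay, run in both Malme-3M and A375 lines.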
row,Structure (SMILES),pIC50
1,CCCS(=O)(=O)Nc1ccc(F)c(C(=O)Nc2cnc3[nH]nc(OC)c3c2)c1F,6.82
2,CCCS(=O)(=O)Nc1ccc(F)c(C(=O)Nc2cnc3[nH]nc(C)c3c2)c1F,6.08
3,CCCS(=O)(=O)Nc1ccc(Cl)c(C(=O)Nc2cnc3[nH]nc(OC)c3c2)c1F,6.62

# Biological target: T1, Serine/threonine-protein kinase B-raf
# Experiment: Inhibition of B-Raf V600E mutant-mediated Erk phosphorylation in human MALME-3M cells after 1 hr by fluorescence analysis
# Type: cell-based
# Conditions: not given
# In short: as §5
row,Structure (SMILES),pIC50
1,CCCS(=O)(=O)Nc1ccc(F)c(C(=O)Nc2cnc3[nH]nc(OC)c3c2)c1F,7.72
2,CCCS(=O)(=O)Nc1ccc(F)c(C(=O)Nc2cnc3[nH]nc(C)c3c2)c1F,7.07
3,CCCS(=O)(=O)Nc1ccc(Cl)c(C(=O)Nc2cnc3[nH]nc(OC)c3c2)c1F,7.70

# Test system: not listed separately
# Experiment: Aqueous solubility of the compound in phosphate buffer at pH 7.4 after 24 hrs by HPLC analysis
# Type: physicochemical
# Conditions: not given
row,Structure (SMILES),solubility at 24 h
1,CCCS(=O)(=O)Nc1ccc(F)c(C(=O)Nc2cnc3[nH]nc(OC)c3c2)c1F,9 µg/mL
2,CCCS(=O)(=O)Nc1ccc(F)c(C(=O)Nc2cnc3[nH]nc(C)c3c2)c1F,740 µg/mL
3,CCCS(=O)(=O)Nc1ccc(Cl)c(C(=O)Nc2cnc3[nH]nc(OC)c3c2)c1F,2 µg/mL

# Test system: Salmonella typhimurium
# Experiment: Induction of mutagenesis in Salmonella Typhimurium by Ames test
# Type: toxicity, organism-based
# Conditions: salmonella enterica subsp. enterica serovar typhimurium
row,Structure (SMILES),Activity
1,CCCS(=O)(=O)Nc1ccc(F)c(C(=O)Nc2cnc3[nH]nc(OC)c3c2)c1F,Non-toxic
2,CCCS(=O)(=O)Nc1ccc(Cl)c(C(=O)Nc2cnc3[nH]nc(OC)c3c2)c1F,Non-toxic

# Biological target: T1, Serine/threonine-protein kinase B-raf
# Experiment: Inhibition of full length human B-Raf V600E mutant expressed in baculovirus infected insect cells assessed as [gamma-33P]incorporation into MEK after 60 mins by scintillation counting
# Conditions: not given
row,Structure (SMILES),pIC50
1,CCCS(=O)(=O)Nc1ccc(F)c(C(=O)Nc2cnc3[nH]nc(C)c3c2)c1F,7.92
2,CCCS(=O)(=O)Nc1ccc(Cl)c(C(=O)Nc2cnc3[nH]nc(OC)c3c2)c1F,8.77

# Test system: Mus musculus
# Experiment: Toxicity in human COLO205 cells xenografted mouse assessed as change in body weight at 125 mg/kg, po administered QD for 20 days
# Conditions: in vivo, 480 h
row,Structure (SMILES),Activity
1,CCCS(=O)(=O)Nc1ccc(F)c(C(=O)Nc2cnc3[nH]nc(OC)c3c2)c1F,Non-toxic
2,CCCS(=O)(=O)Nc1ccc(Cl)c(C(=O)Nc2cnc3[nH]nc(OC)c3c2)c1F,Non-toxic
